pIC50, pKi: −log10 of the molar value.
Experiments:
Histamine H4 receptor = Histamine H4 receptor (Homo sapiens, UniProt Q9H3N8); experiment: Inhibition of human histamine H4 receptor
Histamine H1 receptor = Histamine H1 receptor (Homo sapiens, UniProt P35367); experiment: Inhibition of human histamine H1 receptor
Histamine H2 receptor = Histamine H2 receptor (Homo sapiens, UniProt P25021); experiment: Inhibition of human histamine H2 receptor
Histamine H3 receptor [1] = biological target: Histamine H3 receptor (Mus musculus, UniProt P58406); experiment: Displacement of [3H]R-alpha-methylhistamine from mouse histamine H3 receptor by cell-based assay
Method in brief: (§1)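 Radioligand binding with [³H]R-α-methylhistamine on membranes of CHO or HEK293 cells expressing human, rat or mouse H₃ receptor.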

Histamine H3 receptor [2] = biological target: Histamine H3 receptor (Rattus norvegicus, UniProt Q9QYN8); experiment: Displacement of [3H]R-alpha-methylhistamine from rat histamine H3 receptor by cell-based assay; method in brief: as §1
Sequence of Histamine H3 receptor (Rattus norvegicus, UniProt Q9QYN8) (Q9QYN8 whole entry): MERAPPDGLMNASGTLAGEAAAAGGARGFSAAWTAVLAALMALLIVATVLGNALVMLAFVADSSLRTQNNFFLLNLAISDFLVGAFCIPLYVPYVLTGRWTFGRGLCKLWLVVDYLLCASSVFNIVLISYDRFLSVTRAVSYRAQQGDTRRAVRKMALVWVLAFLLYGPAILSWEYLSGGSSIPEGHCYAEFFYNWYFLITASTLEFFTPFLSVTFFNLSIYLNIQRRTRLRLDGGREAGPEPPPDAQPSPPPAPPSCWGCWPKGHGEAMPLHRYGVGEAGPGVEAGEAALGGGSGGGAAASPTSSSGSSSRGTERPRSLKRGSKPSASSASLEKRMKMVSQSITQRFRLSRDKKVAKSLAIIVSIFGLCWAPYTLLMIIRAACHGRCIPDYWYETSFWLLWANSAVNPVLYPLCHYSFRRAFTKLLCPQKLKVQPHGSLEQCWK

Sequence of Histamine H4 receptor (Q9H3N8 whole entry): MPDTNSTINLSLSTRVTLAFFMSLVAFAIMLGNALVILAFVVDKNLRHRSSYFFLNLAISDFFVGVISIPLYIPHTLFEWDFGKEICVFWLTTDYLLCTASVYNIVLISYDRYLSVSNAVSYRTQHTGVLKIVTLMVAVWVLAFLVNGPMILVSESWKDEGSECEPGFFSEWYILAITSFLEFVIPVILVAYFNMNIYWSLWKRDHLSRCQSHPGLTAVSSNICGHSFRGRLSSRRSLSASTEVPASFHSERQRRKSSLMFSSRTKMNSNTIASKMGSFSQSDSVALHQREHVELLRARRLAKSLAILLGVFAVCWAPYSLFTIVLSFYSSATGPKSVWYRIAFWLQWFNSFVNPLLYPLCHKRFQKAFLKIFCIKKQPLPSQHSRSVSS
Sequence of Histamine H3 receptor (Mus musculus, UniProt P58406) (P58406 whole entry): as the sequence (Q9QYN8 whole entry) above, with T15A, A286T, A290G, R387H, I389V counted along it
Sequence of Histamine H2 receptor (P25021 whole entry): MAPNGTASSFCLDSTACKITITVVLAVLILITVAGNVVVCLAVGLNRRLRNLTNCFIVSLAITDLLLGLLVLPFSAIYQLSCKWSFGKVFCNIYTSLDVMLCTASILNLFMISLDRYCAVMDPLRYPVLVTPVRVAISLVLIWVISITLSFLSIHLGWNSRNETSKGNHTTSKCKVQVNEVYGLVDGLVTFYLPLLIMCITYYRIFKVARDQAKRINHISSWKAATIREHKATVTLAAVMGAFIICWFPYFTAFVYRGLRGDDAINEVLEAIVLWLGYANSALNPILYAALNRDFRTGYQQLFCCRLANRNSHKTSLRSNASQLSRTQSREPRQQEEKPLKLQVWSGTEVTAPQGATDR
Sequence of Histamine H1 receptor (P35367 whole entry): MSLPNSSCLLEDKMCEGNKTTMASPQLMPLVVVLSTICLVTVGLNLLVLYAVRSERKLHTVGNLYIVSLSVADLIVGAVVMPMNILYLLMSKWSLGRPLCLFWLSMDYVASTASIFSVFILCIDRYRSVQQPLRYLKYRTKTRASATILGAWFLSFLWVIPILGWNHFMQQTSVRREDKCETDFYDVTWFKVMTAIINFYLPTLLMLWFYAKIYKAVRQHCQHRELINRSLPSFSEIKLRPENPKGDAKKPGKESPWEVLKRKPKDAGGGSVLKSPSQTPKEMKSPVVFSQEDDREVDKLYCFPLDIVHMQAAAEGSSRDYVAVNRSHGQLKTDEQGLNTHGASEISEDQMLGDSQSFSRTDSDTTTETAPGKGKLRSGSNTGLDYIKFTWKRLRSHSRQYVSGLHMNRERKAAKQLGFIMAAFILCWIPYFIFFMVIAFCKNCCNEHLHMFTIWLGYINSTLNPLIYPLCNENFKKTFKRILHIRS

Molecule COc1cccc2c1O[C@@H](c1ccc(OCCCN3CCCC3)cc1)[C@H](C)S2(=O)=O has a pIC50 (Histamine H4 receptor) of less than 5.00, a pIC50 (Histamine H1 receptor) of less than 5.00 and a pIC50 (Histamine H2 receptor) of less than 5.00. The pKi (Histamine H3 receptor [1]) was 8.23 and the pKi (Histamine H3 receptor [2]) was 8.55.

From ChEMBL document CHEMBL1152368, “Synthesis, structure-activity relationships, and biological profiles of a dihydrobenzoxathiin class of histamine H(3) receptor inverse agonists” (Bioorg Med Chem Lett, 2009)
